Active and inactive are the calls of the source. The rule behind the calls is not given here.

The target in experiment [1] is T1, Histone-lysine N-methyltransferase SETD7 (Homo sapiens, UniProt Q8WTS6).
T1 sequence (Q8WTS6 whole entry): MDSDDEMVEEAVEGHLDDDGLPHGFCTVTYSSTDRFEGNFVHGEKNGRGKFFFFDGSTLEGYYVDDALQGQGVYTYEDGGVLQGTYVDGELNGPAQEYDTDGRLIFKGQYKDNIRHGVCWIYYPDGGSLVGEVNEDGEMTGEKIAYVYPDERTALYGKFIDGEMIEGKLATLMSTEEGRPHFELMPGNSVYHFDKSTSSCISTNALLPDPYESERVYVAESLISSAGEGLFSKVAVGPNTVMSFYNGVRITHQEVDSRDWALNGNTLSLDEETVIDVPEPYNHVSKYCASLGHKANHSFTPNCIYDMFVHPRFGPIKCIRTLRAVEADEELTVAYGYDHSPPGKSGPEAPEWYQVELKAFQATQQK
As to the kind of experiment: Inhibition of recombinant Set7/9 (unknown origin) expressed in Escherichia coli BL21 (DE3) using biotinylated histone H3-derived peptide/SAM as substrate by alphaLISA.

A further experiment has as its system MCF7. As to the kind of experiment: Effect on ERalpha expression in human MCF7 cells at 10 to 100 uM after 48 hrs by immunoblotting analysis. In kind it is functional, cell-based. In short, it runs like this:
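MCF7 cells were treated with various concentrations for 48 h. Lysates were made in RIPA buffer with protease inhibitors, separated by SDS-PAGE, transferred to PVDF and immunoblotted for ERα with a rabbit polyclonal antibody. Detection was by chemiluminescence.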

In experiment [2] the target is T2, Histone-lysine N-methyltransferase SETD7 (Homo sapiens) (UniProt Q8WTS6).
T2 sequence (whole entry): T1 sequence (Q8WTS6 whole entry)
As to the kind of experiment: Inhibition of Set7/9 (unknown origin) expressed in Escherichia coli BL21 (DE3) by fluorogenic assay.

Experiment [3] concerns the target T2, Histone-lysine N-methyltransferase SETD7 (Homo sapiens). As to the kind of experiment: Inhibition of Set7/9 in human MCF7 cells assessed as suppression of beta-estradiol-induced ERE promoter activation at 3 to 10 uM preincubated for 18 hrs followed by beta-estradiol addition measured after 24 hrs by luciferase reporter gene assay. The format is cell-based. In outline: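 MCF7 cells were switched to estrogen-free medium (phenol red-free RPMI, 10% charcoal-stripped FBS) for 3 days, then transfected with pGL4-3×ERE-TA2 and hRuc-TK. After 6 h, compound was added. After 18 h more, cells received ± 10 nM β-estradiol for 24 h. Dual-luciferase readout: firefly normalized to Renilla, given as fold over unstimulated cells. Four independent assays, SD.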

Experiment [4] has the same target. As to the kind of experiment: Inhibition of Set7/9 in human MCF7 cells assessed as suppression of beta-estradiol-induced pS2 mRNA expression at 3 to 10 uM preincubated for 18 hrs followed by beta-estradiol addition measured after 24 hrs by RT-PCR analysis. The format is cell-based. The note with it: in the assay text read “preincubated for 24 hrs” for “preincubated for 18 hrs”. In short, it runs like this:
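MCF7 cells in estrogen-free medium were treated with compound for 24 h, then with 10 nM β-estradiol plus compound for a further 24 h. pS2 and GAPDH mRNA levels were measured by semiquantitative RT-PCR.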

On to `CC(=O)N1CCC(=C2c3ccccc3C=Cc3ccccc32)CC1`, for which the IC50 in experiment [1] is more than 100 µM.
With `O=C(c1ccc(F)cc1)C1CCN(CCn2c(=O)[nH]c3ccccc3c2=O)CC1`, the result with MCF7 was inactive. In addition, the inhibition entry in experiment [2] is “inactive”.
As to `CC/C(=C(\c1ccccc1)c1ccc(OCCN(C)C)cc1)c1ccccc1`, the inhibition entry in experiment [3] and in experiment [4] was “Active” throughout.
On to `Cc1ccc(/C(=C\CN2CCCC2)c2ccccn2)cc1`, for which, in the experiment on MCF7, the result was inactive. Moreover, in experiment [2], the inhibition entry was “inactive”.

These data come from ChEMBL document CHEMBL3808369, “Identification of Cyproheptadine as an Inhibitor of SET Domain Containing Lysine Methyltransferase 7/9 (Set7/9) That Regulates Estrogen-Dependent Transcription” (J Med Chem, 2016).
